Screening results: PubChem BioAssay, Sanford-Burnham Center for Chemical Genomics
This is a sample that favours compounds with a hit; in the whole collection about 1.8% have one here.
UPR CHOP act = activators of apoptotic CHOP UPR arm, primary screen, cell-based, CHO-CHOP luciferase reporter, luminescence, uHTS; activation, % at 10 µM; actives 0.34% (n = 330,000); UPR activation; percent of tunicamycin response over DMSO baseline; AID 449763, 2010;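 active means at 10 µM dose, activation of 40% or more, normalized to positive control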;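 further: 100% = tunicamycin at 10 µg/mL and 0% = DMSO alone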
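Test system: CHO CHOP reporter cells. Input: 500 CHO-CHOP cells per well. Medium: F12 with 10% FBS. Technique: luciferase luminescence. Measure: percent activation relative to tunicamycin control. Dosing: 10 µM compound, 0.5% DMSO. Timing: 16-18 h cell attachment, then 6 h compound exposure, 37 °C.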
697 NFkB inh = inhibitors of PMA/ionomycin-induced NF-kB reporter, 697 cells, primary screen, B-cell NF-kB inhibitor project, cell-based, luminescence, uHTS | 697 B-cell NF-kB luciferase reporter, 16 h | inhibition, % at 4 µM | actives 0.33% (n = 330,000) | AID 435022, 2010; in the data active means inhibition above about 35%
CRFR2-BP antag = antagonists of CRF-BP/CRF-R2 complex, primary screen, cell-based, HEK293, calcium dye fluorescence, uHTS; actives 0.59% (n = 350,000); AID 588475, 2011; CRF-induced calcium fluorescence; inhibition, % at 11.8 µM;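 active means inhibition of the ligand-induced calcium signal above about 50% at the single tested concentration, limit read from the data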
UPR XBP1 act = activators of adaptive XBP1 UPR arm, primary screen, cell-based, CHO-XBP1 luciferase reporter, luminescence, uHTS; IRE1-XBP1 UPR activation; percent of tunicamycin response, DMSO as zero; activation, % at 20 µM; actives 0.33% (n = 330,000);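 active means versus positive control, 20 µM dose yields 30% or more activation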;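 further: 100% = tunicamycin at 10 µg/mL and 0% = DMSO only wells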
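Assay system: IRE1-XBP1 luciferase reporter CHO line. Input: 1000 cells/well. Buffer or medium: F12 with 10% serum. Doses: 20 µM, 1% DMSO. Times: overnight seeding at 37 °C, 6 h compound treatment at 37 °C. Technique: Steady-Glo luciferase glow luminescence, 10 min after reagent addition.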
Jurkat NFkB inh = inhibitors of induced NF-kB luciferase reporter, primary screen, TCR NF-kB activation inhibitor project, cell-based, luminescence, uHTS. Jurkat, PMA/ionomycin-induced NF-kB luciferase reporter. inhibition, % at 4 µM. AID 435003, 2010. actives 0.53% (n = 330,000); in the data active means inhibition above about 50%
CHOP UPR conf = activators of apoptotic CHOP UPR arm, confirmation, cell-based, CHO-CHOP luciferase reporter, single concentration. shares compounds with UPR CHOP act. CHO-CHOP cells, CHOP-luciferase reporter luminescence; percent of tunicamycin response, DMSO as zero. activation, % at 10 µM. actives 64% (n = 1,000). AID 463112, 2010; in the data active means activation above about 33%;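 further: 0% = DMSO wells and 100% = tunicamycin 10 µg/mL wells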
* = called active by the depositor.

CN1CCN(C(=O)CCCOc2cc(=O)n(C)c3ccccc23)CC1 was read as UPR CHOP act 0, 697 NFkB inh 28, CRFR2-BP antag 0, UPR XBP1 act 0 and Jurkat NFkB inh -6.
Screening FC(F)(F)c1cccc(Sc2nc(-c3ccccc3)nnc2C(F)(F)F)c1 returned UPR CHOP act -6, 697 NFkB inh 24, CRFR2-BP antag -10, UPR XBP1 act -11 and Jurkat NFkB inh -7.
For C/C(CCc1oc2c(Br)cc(Br)cc2c1-c1ccc(C)o1)=N\O the results were UPR CHOP act 89*, 697 NFkB inh -36, CRFR2-BP antag 0, UPR XBP1 act 7, Jurkat NFkB inh -5 and CHOP UPR conf -2.
`O=C(CN1CCCC1)Nc1ccc(Br)cc1[N+](=O)[O-]` gave UPR CHOP act 3, 697 NFkB inh -4, CRFR2-BP antag -7, UPR XBP1 act -1 and Jurkat NFkB inh -22.
Screening CCOc1ccc(NC(=O)C2CCC(CNc3c(N4CCCCC4)c(=O)c3=O)CC2)cc1 (centres undefined) returned UPR CHOP act -2, 697 NFkB inh 2, CRFR2-BP antag 4, UPR XBP1 act -4 and Jurkat NFkB inh 0.
Screening O=C(/C=C/c1cccc([N+](=O)[O-])c1)N1CCN(c2ccccn2)CC1 returned UPR CHOP act -1, 697 NFkB inh -6, CRFR2-BP antag 10, UPR XBP1 act -7 and Jurkat NFkB inh -4.
Screening CCN(CC(=O)NCc1cccs1)C(=O)c1ccc(S(=O)(=O)Nc2ccccc2F)cc1 returned UPR CHOP act 1, 697 NFkB inh 3, CRFR2-BP antag 9, UPR XBP1 act -1 and Jurkat NFkB inh 9.
For CCOc1cc(/C=C2/C(=O)ON=C2C)ccc1OCc1ccccc1 the results were UPR CHOP act 58*, 697 NFkB inh 12, CRFR2-BP antag -14, UPR XBP1 act 3, Jurkat NFkB inh -4 and CHOP UPR conf 5.
Screening CCN(CC(=O)Nc1c(F)cccc1F)C(=O)Cc1csc(-c2ccc(OC)c(OC)c2)n1 returned UPR CHOP act -1, 697 NFkB inh 5, CRFR2-BP antag 7, UPR XBP1 act -4 and Jurkat NFkB inh -7.
Screening Cc1ccc(S(=O)(=O)N(C(=O)c2ccncc2)c2ccc(OC(=O)c3ccncc3)c3ccccc23)c(C)c1 returned UPR CHOP act 59*, 697 NFkB inh -11, CRFR2-BP antag -7, UPR XBP1 act -3, Jurkat NFkB inh 14 and CHOP UPR conf 113*.
`Cc1ccc(C(=O)/C=C/c2ccc(-c3ccc(C)cc3)o2)cc1` gave UPR CHOP act 94*, 697 NFkB inh -39, CRFR2-BP antag -54, UPR XBP1 act 18, Jurkat NFkB inh -2 and CHOP UPR conf -1.
Screening CCn1c(C(C)NS(=O)(=O)c2ccc(Cl)cc2)n[nH]c1=S (centres undefined) returned UPR CHOP act 1, 697 NFkB inh 9, CRFR2-BP antag 12, UPR XBP1 act 0 and Jurkat NFkB inh 15.
For O=C1C=C(N2CCCCC2)c2ccccc2C1=O the results were UPR CHOP act 76*, 697 NFkB inh -3, CRFR2-BP antag 3, UPR XBP1 act 10, Jurkat NFkB inh 12 and CHOP UPR conf 25.
For FC(F)(F)c1nnc(-c2ccccc2)nc1Sc1ccccc1 the results were UPR CHOP act 201*, 697 NFkB inh -39, CRFR2-BP antag -1, UPR XBP1 act 22, Jurkat NFkB inh -27 and CHOP UPR conf 59*.
CN(C)c1ncc(C2=C(Cl)C(=O)C(N3CCCC3)=C(Cl)C2=O)s1 was read as UPR CHOP act 83*, 697 NFkB inh 1, CRFR2-BP antag 3, UPR XBP1 act 1, Jurkat NFkB inh 14 and CHOP UPR conf -8.
Screening COc1ccc(-n2c(SCCNCCO)nc3sc4c(c3c2=O)CCCC4)cc1 returned UPR CHOP act 2, 697 NFkB inh 5, CRFR2-BP antag -7, UPR XBP1 act -2 and Jurkat NFkB inh 3.
O=C(NCc1cccnc1)/C(=C/c1ccc(-c2cccc(Cl)c2)o1)S(=O)(=O)c1ccccc1 was read as UPR CHOP act 83*, 697 NFkB inh -3, CRFR2-BP antag -21, UPR XBP1 act -8, Jurkat NFkB inh 4 and CHOP UPR conf 114*.
For O=C(NC1CCCC(C(F)(F)F)C1)c1ccc([N+](=O)[O-])o1 (centres undefined) the results were UPR CHOP act 64*, 697 NFkB inh 3, CRFR2-BP antag -1, UPR XBP1 act 9, Jurkat NFkB inh 5 and CHOP UPR conf 12.
Cn1nc([N+](=O)[O-])c(C(C#N)c2ccccn2)c(Cl)c1=O (centres undefined) was read as UPR CHOP act 73*, 697 NFkB inh -12, CRFR2-BP antag 3, UPR XBP1 act -4, Jurkat NFkB inh -2 and CHOP UPR conf 49*.
For CC1(C)CC(=O)C2=C(C1)NC(=O)CC2c1cc(F)ccc1F (centres undefined) the results were UPR CHOP act 3, 697 NFkB inh 16, CRFR2-BP antag 29, UPR XBP1 act 1 and Jurkat NFkB inh -1.
COC(=O)C1=C(C)N(c2ccc(C)c(C)c2)/C(=C/c2cccs2)C1=O was read as UPR CHOP act 90*, 697 NFkB inh 10, CRFR2-BP antag 5, UPR XBP1 act 15, Jurkat NFkB inh 22 and CHOP UPR conf 50*.
For COc1ccc(CNC(=O)COC(=O)c2c(NC(C)=O)sc(C)c2C)cc1 the results were UPR CHOP act -1, 697 NFkB inh 2, CRFR2-BP antag -1, UPR XBP1 act 1 and Jurkat NFkB inh -3.
For N#CC1=C(N)OC2=C(CC/C2=C\c2ccccc2)C1c1ccccc1 (centres undefined) the results were UPR CHOP act 104*, 697 NFkB inh -1, CRFR2-BP antag -349, UPR XBP1 act 3, Jurkat NFkB inh -1 and CHOP UPR conf 180*.
For Cc1ccc(NC(=O)CCN2CCOCC2)cc1C the results were UPR CHOP act -1, 697 NFkB inh 7, CRFR2-BP antag 4, UPR XBP1 act -2 and Jurkat NFkB inh -2.
`C=CCc1cccc(/C=N/NC(=O)c2ccccc2Br)c1O` gave UPR CHOP act 0, 697 NFkB inh 3, CRFR2-BP antag -9, UPR XBP1 act 3 and Jurkat NFkB inh 6.
For O=C(Nc1nc2ccccc2s1)c1ccc([N+](=O)[O-])o1 the results were UPR CHOP act 73*, 697 NFkB inh -94, CRFR2-BP antag -2, UPR XBP1 act 3, Jurkat NFkB inh -15 and CHOP UPR conf 8.
